Source: PMC11780632 (Bioinformatics and Biology Insights, 2025)
In brackets after ≈: the same amount, converted by molar mass.

Legend:
S. aureus ATCC 25923 [1] = experiment: Radial diffusion assay; format: cell-based, Staphylococcus aureus; conditions: RDA, Mueller-Hinton agar, 1 × 10^6 CFU/mL, 24 hours at 37°C, done 3 times
E. coli ATCC 25922 = experiment: MIC and MBC, micro-broth dilution; format: cell-based; conditions: Escherichia coli, ATCC25922, 24 h
Summary of the method: (§1)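 Strains were grown aerobically for 24 h at 37°C. Two-fold serial dilutions of test peptide were made in 96-well plates, and an equal volume of bacterial suspension at 1 × 10⁶ CFU/mL was added. Plates were incubated for 24 h at 37°C, with gentamicin as control. MIC was taken as the lowest concentration preventing growth.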

S. aureus ATCC 25923 [2] = experiment: MIC and MBC, micro-broth dilution; format: cell-based; conditions: Staphylococcus aureus, ATCC25923, 24 h
Summary of the method: as §1

A. baumannii ATCC 19606 = experiment: MIC and MBC, micro-broth dilution; format: cell-based; conditions: Acinetobacter baumannii, ATCC19606, 24 h
Summary of the method: as §1

P. aeruginosa ATCC 27853 = experiment: MIC and MBC, micro-broth dilution; format: cell-based; conditions: Pseudomonas aeruginosa, ATCC27853, 24 h
Summary of the method: as §1

MIC (E. coli ATCC 25922): 1000 µM (≈ 478 µg/mL)
MIC (S. aureus ATCC 25923 [2]): 2000 µM (≈ 955 µg/mL)
MIC (A. baumannii ATCC 19606): 8000 µM (≈ 3820 µg/mL)
MIC (P. aeruginosa ATCC 27853): 4000 µM (≈ 1910 µg/mL)
Structure (SMILES): CNC(C)C1CCC(N)C(OC2C(N)CC(N)C(OC3OCC(C)(O)C(NC)C3O)C2O)O1 (centres unmarked) [Gentamicin, gentamicin]
diameter of the inhibition zone (S. aureus ATCC 25923 [1]): 26 mm
